Five compounds from ChEMBL document CHEMBL3856278, “Antitumor Activity of Lankacidin Group Antibiotics Is Due to Microtubule Stabilization via a Paclitaxel-like Mechanism” (J Med Chem, 2016) can be followed below.

A word on the IC50: it is the midpoint of a concentration-inhibition curve. As usually defined, the EC50 is the concentration that produces a half-maximal response.

Calls of active or inactive are those of the source. The rule behind the calls is not given here.

In assay [1] the test system is T47D. As to the kind of experiment: Destabilization of microtubule network in human T47D cells at 0.5 uM after 2 hrs by DAPI staining-based immunofluorescence assay. Type of assay: cell-based. In outline: (§1)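 T47D cells seeded on coverslips and synchronized. Treated 2 h with drug (colchicine 0.5 μM, paclitaxel 100 nM, lankacidin C 1 mM) against a 1% DMSO control. Stained with anti-tubulin antibody and Alexa Fluor 488 secondary, DNA counterstained with DAPI. Imaged by epifluorescence microscopy with a 63× objective.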

The species entered for assay [2] is Sus scrofa. As to the kind of experiment: Destabilization of rhodamine labeled porcine microtubule assessed as appearance of short strands microtubules at 10 uM after 5 mins by upright fluorescence microscopic analysis.
Assay [3] in a line: Cytotoxicity against human HeLa cells assessed as decrease in cell viability after 48 hrs by CellTiter-Blue assay. Type of assay: functional, cell-based. In outline: (§2)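 HeLa cells in DMEM with 10% FBS; T47D cells in RPMI1640 with 10% FBS, insulin and pyruvate. Cells seeded at 2000 per well 24 h before treatment. Triplicate wells given increasing drug concentrations in DMSO for 48, 72 or 96 h. Viability read by CellTiter-Blue fluorescence (560ex/590em) after 2–4 h with reagent. Run twice; mean and SEM reported.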

A short description of assay [4]: Cytotoxicity against human HeLa cells assessed as decrease in cell viability after 72 hrs by CellTiter-Blue assay. Type of assay: functional, cell-based. In outline:
as §2
A general note: The colour change of resazurin is a common sign of viable cells or microbes.

Assay [5] in a line: Cytotoxicity against human HeLa cells assessed as decrease in cell viability after 96 hrs by CellTiter-Blue assay. It is filed as functional, cell-based. In outline: as §2
Assay [6] can be described thus: Cytotoxicity against human T47D cells assessed as decrease in cell viability after 48 hrs by CellTiter-Blue assay. Type of assay: functional, cell-based. A digest of the protocol: as §2
The nature of assay [7]: Cytotoxicity against human T47D cells assessed as decrease in cell viability after 96 hrs by CellTiter-Blue assay. Type of assay: functional, cell-based. A digest of the protocol:
as §2

In assay [8] the test system is T47D. The experiment in a line: Stabilization of interphase microtubule network in human T47D cells at 1 mM after 2 hrs by DAPI staining-based immunofluorescence assay. It is filed as cell-based. A digest of the protocol: as §1
Assay [9] concerns T47D. As to the kind of experiment: Stabilization of interphase microtubule network in human T47D cells assessed as disruption of mitotic spindles at 1 mM after 2 hrs by DAPI staining-based immunofluorescence assay. Type of assay: cell-based. A digest of the protocol:
as §1

For assay [10], the species on record is Sus scrofa. The experiment in a line: Induction of porcine tubulin polymerization assessed as maximum growth rate at 10 uM measured every 94 secs (reference value: 13 milliOD/min). A digest of the protocol: (§3)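 Assembly followed at 37 °C by OD340 every 94 s for 61 cycles. Averaged curves from three runs were analysed for nucleation, Vmax and final polymer mass.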

The species entered for assay [11] is Sus scrofa. The experiment in a line: Induction of porcine tubulin polymerization assessed as increase in final polymer mass at 10 uM measured every 94 secs. In outline:
as §3

For assay [12], the species on record is Sus scrofa. As to the kind of experiment: Induction of porcine tubulin polymerization assessed as decrease in duration of nucleation phase at 10 uM measured every 94 secs. A digest of the protocol:
as §3

The species entered for assay [13] is Sus scrofa. The experiment in a line: Induction of porcine tubulin polymerization assessed as bypass of nucleation phase at 100 uM measured every 94 secs. In outline:
as §3

For assay [14], the species on record is Sus scrofa. As to the kind of experiment: Induction of porcine tubulin polymerization assessed as maximum growth rate at 100 uM measured every 94 secs (reference value: 13 milliOD/min). A digest of the protocol: as §3
Assay [15] is filed under the species Sus scrofa. As to the kind of experiment: Induction of porcine tubulin polymerization assessed as doubling of final polymer mass at 100 uM measured every 94 secs. A digest of the protocol: as §3
For assay [16], the species on record is Sus scrofa. As to the kind of experiment: Stabilization of rhodamine labeled porcine microtubule assessed as appearance of long strands microtubules at 10 uM after 5 mins by upright fluorescence microscopic analysis. A digest of the protocol: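 Rhodamine-labeled tubulin mixed 1:4 with unlabeled tubulin to 5 mg/mL in G-PEM (12% glycerol, pH 7.0). Polymerized 20 min at 37 °C, then drug added to 10 μM and incubated 5 min more at 37 °C. Diluted to 1.3 mg/mL and imaged immediately by fluorescence microscopy with a 40× oil objective.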

The nature of assay [17]: Inhibition of flutax-2 binding to porcine microtubule assessed as flutax-2 EC50 at 128 uM after 1 hr by fluorescence assay (reference value: 248 +/- 50 nM). On the set-up: species or system Sus scrofa.
A short description of assay [18]: Binding affinity to paclitaxel binding site of porcine microtubule after 1 hr by Michaelis-Menten plot analysis. More on the design: species or system Sus scrofa. The conditions noted are these: read-out: Kd(app).
The nature of assay [19]: (§4) Binding affinity to free porcine brain tubulin dimers after 30 mins by fluorescence quenching assay. On the set-up: species or system Sus scrofa. In outline: (§5)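 Free tubulin dimers (porcine brain tubulin, or recombinant human αI-βI) at 2 μM final in 10 mM sodium phosphate, 10 mM MgCl2, 1 mM GTP, 0.5% DMSO, 250 mM sucrose, pH 7.0. Held on ice 10 min, then ligand added at 5–100 μM final. Incubated 30 min at 25 °C, then rotated 1 h at room temperature. Tryptophan emission read at 310–400 nm with 295 nm excitation. Kd derived by Stern–Volmer fit.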

Assay [20] is filed under the species Sus scrofa. The assay is described as §4. A digest of the protocol:
as §5

Assay [21] concerns the target Tubulin alpha-1A /beta chains (Homo sapiens) (UniProt Q71U36+P07437). As to the kind of experiment: (§6) Binding affinity to human recombinant tubulin alpha 1A/tubulin beta chain after 30 mins by fluorescence quenching assay. Type of assay: protein-complex assay. In outline:
as §5

The target in assay [22] is Tubulin alpha-1A /beta chains (Homo sapiens, UniProt P07437+Q71U36). The description is as §6. It is filed as protein-complex assay. A digest of the protocol: as §5
Sequence of Tubulin alpha-1A /beta chains (P07437 whole entry, looked up): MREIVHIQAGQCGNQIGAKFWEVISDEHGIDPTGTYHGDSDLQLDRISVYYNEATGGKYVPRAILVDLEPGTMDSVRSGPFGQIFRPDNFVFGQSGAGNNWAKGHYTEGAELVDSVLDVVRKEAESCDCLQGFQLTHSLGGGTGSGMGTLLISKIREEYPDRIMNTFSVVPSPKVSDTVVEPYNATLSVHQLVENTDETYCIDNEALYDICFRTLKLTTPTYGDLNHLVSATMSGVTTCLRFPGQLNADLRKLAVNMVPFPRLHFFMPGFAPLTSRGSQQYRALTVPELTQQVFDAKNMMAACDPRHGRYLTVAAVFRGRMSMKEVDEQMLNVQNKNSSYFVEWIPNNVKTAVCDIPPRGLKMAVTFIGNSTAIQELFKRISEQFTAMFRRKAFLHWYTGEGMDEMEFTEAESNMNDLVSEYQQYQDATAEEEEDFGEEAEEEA
Sequence of Tubulin alpha-1A /beta chains (Q71U36 whole entry, looked up): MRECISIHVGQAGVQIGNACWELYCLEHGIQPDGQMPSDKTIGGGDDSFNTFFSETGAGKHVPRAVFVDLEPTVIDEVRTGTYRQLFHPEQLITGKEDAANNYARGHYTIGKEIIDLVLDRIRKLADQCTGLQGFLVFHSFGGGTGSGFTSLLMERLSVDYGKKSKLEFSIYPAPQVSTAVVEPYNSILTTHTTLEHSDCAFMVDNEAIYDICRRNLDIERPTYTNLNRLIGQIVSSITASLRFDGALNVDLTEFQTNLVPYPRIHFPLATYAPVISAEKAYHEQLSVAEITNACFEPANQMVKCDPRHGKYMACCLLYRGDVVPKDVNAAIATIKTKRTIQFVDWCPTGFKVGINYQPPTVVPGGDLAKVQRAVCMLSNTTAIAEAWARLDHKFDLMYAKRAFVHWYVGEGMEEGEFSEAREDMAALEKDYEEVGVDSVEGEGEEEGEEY
The species entered for assay [23] is Sus scrofa. As to the kind of experiment: Inhibition of porcine tubulin polymerization assessed as increase in duration of nucleation phase at 10 uM measured every 94 secs. A digest of the protocol: (§7)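 Plate prewarmed to 37 °C; OD340 read at 37 °C every 94 s for 61 cycles with orbital shaking. Runs in triplicate, duplicate for mebendazole; the averaged curve gave phase lengths, Vmax and final polymer mass.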

For assay [24], the species on record is Sus scrofa. As to the kind of experiment: Inhibition of porcine tubulin polymerization assessed as maximum growth rate at 10 uM measured every 94 secs (reference value: 13 milliOD/min). In outline:
as §7

Assay [25] is filed under the species Sus scrofa. As to the kind of experiment: Inhibition of porcine tubulin polymerization assessed as decrease in final polymer mass at 10 uM measured every 94 secs. A digest of the protocol: as §7
Assay [26] deals with T47D. The experiment in a line: Stabilization of microtubule network in human T47D cells at 100 nM after 2 hrs by DAPI staining-based immunofluorescence assay. It is filed as cell-based. In outline: (§8)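 T47D cells in RPMI1640 with 2 mM L-glutamine, 10% FBS, 0.01 mg/mL insulin and 1 mM pyruvate were seeded on coverslips, synchronized, then given drug 2 h (1% DMSO solvent control). Anti-tubulin antibody with Alexa Fluor 488 secondary and 0.1 μg/mL DAPI for DNA; epifluorescence at 63×, interphase networks and mitotic spindles scored.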

Assay [27] has as its system T47D. The experiment in a line: Stabilization of interphase microtubule network in human T47D cells assessed as disruption of mitotic spindles at 100 nM after 2 hrs by DAPI staining-based immunofluorescence assay. It is filed as cell-based. A digest of the protocol: as §8
For assay [28], the species on record is Sus scrofa. As to the kind of experiment: Induction of porcine tubulin polymerization assessed as bypass of nucleation phase at 10 uM measured every 94 secs. In outline:
as §7

Sequence of Tubulin alpha-1A /beta chains (Homo sapiens) (P07437 whole entry, looked up): as the sequence (P07437 whole entry, looked up) above
Sequence of Tubulin alpha-1A /beta chains (Homo sapiens) (Q71U36 whole entry, looked up): as the sequence (Q71U36 whole entry, looked up) above

With `COc1cc2c(c(OC)c1OC)-c1ccc(OC)c(=O)cc1[C@@H](NC(C)=O)CC2`, the outcome in the assay with T47D [1] and in the assay listed under Sus scrofa [2] was Active.
For `CC(=O)C(=O)N[C@@H]1/C=C(\C)C=C[C@@H](O)C/C=C(C)/C=C/[C@@H](O)C[C@H]2OC(=O)[C@]1(C)C(=O)[C@@H]2C`, the IC50 in assay [3] was 1080 µM; in [4], 324 µM; in [5], 224 µM; in [6], 202 µM; in assay [7], 11.1 µM. Moreover, the outcome in the assay with T47D [8], in the assay with T47D [9], in the assay filed under Sus scrofa [11], in the assay listed under Sus scrofa [12], in the assay listed under Sus scrofa [13] and in the assay listed under Sus scrofa [15] was Active. Also, the result in the assay filed under Sus scrofa [16] was Active. Besides, the Vmax (milli optical density/minute) in the assay filed under Sus scrofa [10] came out at 18; in the assay listed under Sus scrofa [14] it was 35. Moreover, the EC50 in assay [17] is 0.921 µM. The results for the Kd in [18], in [19] and in assay [22] were 50 µM, 546 µM and 1060 µM, respectively. Moreover, the Activity result (in the assay listed under Sus scrofa [20]; in assay [21]) was “Dose-dependent effect” throughout.
`COC(=O)Nc1nc2cc(C(=O)c3ccccc3)ccc2[nH]1`: the inhibition result in the assay listed under Sus scrofa [23] and in the assay listed under Sus scrofa [25] was “Active” throughout. In the assay listed under Sus scrofa [24], the Vmax (milli optical density/minute) is 4.
`CC(=O)O[C@@H]1/C=C/C(C)=C/C[C@H](O)/C=C/C(C)=C/[C@@H](NC(=O)C(C)O)[C@]2(C)C(=O)O[C@H](C1)[C@@H](C)C2=O` (stereo not given in full): the figures for the Kd in assay [19] and in [22] were 1100 µM and 654 µM, respectively. Moreover, the Activity entry (in the assay listed under Sus scrofa [20]; in assay [21]) was “Dose-dependent effect” throughout.
Regarding `CC(=O)O[C@H]1C(=O)[C@@]2(C)[C@H]([C@H](OC(=O)c3ccccc3)[C@]3(O)C[C@H](OC(=O)[C@H](O)[C@@H](NC(=O)c4ccccc4)c4ccccc4)C(C)=C1C3(C)C)[C@]1(OC(C)=O)CO[C@@H]1C[C@@H]2O`, the result in the assay with T47D [26], in the assay with T47D [27], in the assay listed under Sus scrofa [28], in the assay listed under Sus scrofa [11] and in the assay listed under Sus scrofa [16] was Active. Further, the Vmax (milli optical density/minute) in the assay listed under Sus scrofa [10] came to 21.
